Assays:
[1] = Cytotoxicity against human U87MG cells after 72 hrs by MTT assay; format: functional, cell-based, U-87MG ATCC; details: U-87 MG
Procedure, shortened: (§1)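 Cells seeded at 3.5 × 10⁴ cells/mL and pre-incubated 24 h at 37 °C, 5% CO₂; compounds diluted in DMSO and added for a further 72 h, with DMSO (final 0.5%) as control. Surviving cells measured by MTT, OD read at 492/620 nm; IC50 as mean of triplicate experiments.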

PC-3 = experiment: Cytotoxicity against human PC3 cells after 72 hrs by MTT assay; format: functional, cell-based; details: PC-3, 72 h; procedure, shortened: as §1
HepG2 = experiment: Cytotoxicity against human HepG2 after 72 hrs by MTT assay; format: functional, cell-based; details: HepG2, 72 h; procedure, shortened: as §1
SK-OV-3 = experiment: Cytotoxicity against human SKOV3 cells after 72 hrs by MTT assay; format: functional, cell-based; details: SK-OV-3, 72 h; procedure, shortened: as §1
HCT-116 = experiment: Cytotoxicity against human HCT116 cells after 72 hrs by MTT assay; format: functional, cell-based; details: HCT-116, 72 h; procedure, shortened: as §1
CCRF S-180 [2] = experiment: Antitumor activity against mouse S180 cells xenografted in ICR mouse assessed as tumor growth suppression at 7.5 mg/kg, ip qd for 7 days measured on day 8; format: functional; details: route intraperitoneal
Procedure, shortened: (§2)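 S-180 sarcoma cells implanted in ICR mice (2.5 × 10⁶ or 3 × 10⁶ cells/animal, depending on batch); ten animals per group, allocated by body weight. Dosed intraperitoneally once daily for seven consecutive days in 0.9% physiological saline; saline-only model group and amonafide 30 mg/kg positive control. Body weights recorded every two days; tumours excised and weighed 24 h after last injection; suppression relative to control group.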

[3] = Cytotoxicity against human L02 cells after 72 hrs by MTT assay; format: cell-based; details: L02, 72 h; procedure, shortened: as §1
[4] = Cytotoxicity against human HK2 cells after 72 hrs by MTT assay; format: cell-based; details: HK-2, 72 h; procedure, shortened: as §1
Mus musculus = experiment: Toxicity in mouse S180 cells xenografted ICR mouse assessed as mortality at 15 to 30 mg/kg, ip qd for 7 days; format: organism-based, CCRF S-180; set-up: dose 15-30 mg/kg, route intraperitoneal; details: in vivo, 168 h
Procedure, shortened: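 S-180 sarcoma cells implanted into ICR mice (3 × 10⁶ cells/animal for this batch), ten animals per group allocated by weight. Drug dissolved in 0.9% saline (stock 0.75–3 mg/mL) and given intraperitoneally once daily for seven consecutive days at 7.5, 15 or 30 mg/kg; saline-only model group. Body weight recorded every two days; tumors excised and weighed 24 h after last injection.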

CCRF S-180 [5] = experiment: Antitumor activity against mouse S180 cells xenografted in ICR mouse assessed as tumor growth suppression at 60 mg/kg, ip qd for 7 days measured on day 8 relative to control; format: functional; details: route intraperitoneal; procedure, shortened: as §2
CCRF S-180 [6] = experiment: Antitumor activity against mouse S180 cells xenografted in ip dosed ICR mouse assessed as tumor growth suppression administered qd for 7 days measured on day 8; format: functional, organism-based; procedure, shortened: as §2
CCRF S-180 [7] = experiment: Antitumor activity against mouse S180 cells xenografted in ICR mouse assessed as tumor growth suppression at 45 mg/kg, ip qd for 7 days measured on day 8 relative to control; format: functional; details: route intraperitoneal; procedure, shortened: as §2
CCRF S-180 [8] = experiment: Antitumor activity against mouse S180 cells xenografted in ICR mouse assessed as tumor growth suppression at 30 mg/kg, ip qd for 7 days measured on day 8 relative to control; format: functional; details: route intraperitoneal; procedure, shortened: as §2

| SMILES | IC50 [1] | IC50 (PC-3) | IC50 (HepG2) | IC50 (SK-OV-3) | IC50 (HCT-116) | Activity (CCRF S-180 [2]) | IC50 [3] | IC50 [4] | Activity (Mus musculus) | Activity (CCRF S-180 [5]) | Activity (CCRF S-180 [6]) | Activity (CCRF S-180 [7]) | Activity (CCRF S-180 [8]) |
| --- | --- | --- | --- | --- | --- | --- | --- | --- | --- | --- | --- | --- | --- |
| COc1ccc(Nc2cc3c4c(cccc4c2)C(=O)N(CCN(C)C)C3=O)cc1 | 2520 nM | 1620 nM | 900 nM | 2340 nM | 1240 nM |  |  |  |  |  |  |  |  |
| CN(C)CCCn1nnc2cc3c4c(cccc4c21)C(=O)N(CCN(C)C)C3=O | 140 nM | 710 nM | 180 nM | 400 nM | 150 nM |  |  |  |  |  |  |  |  |
| CN(C)CCN1C(=O)c2cccc3c2c(cc2nnn(CCO)c23)C1=O | 1220 nM | 4290 nM | 1070 nM | 2530 nM | 1420 nM |  |  |  |  |  |  |  |  |
| CN(C)CCCN1C(=O)c2cccc3c2c(cc2nnn(CCCN(C)C)c23)C1=O | 300 nM | 1200 nM | 290 nM | 460 nM | 350 nM |  |  |  |  |  |  |  |  |
| CN(C)CCCN1C(=O)c2cccc3c2c(cc2nnn(CCO)c23)C1=O | 4310 nM | 25000 nM | 5210 nM | 9640 nM | 7730 nM |  |  |  |  |  |  |  |  |
| CCCCn1nnc2cc3c4c(cccc4c21)C(=O)N(CCN(C)C)C3=O | 1460 nM | 4770 nM | 1010 nM | 2550 nM | 1820 nM |  |  |  |  |  |  |  |  |
| CN(C)CCN1C(=O)c2cccc3cc(Nc4ccc([N+](=O)[O-])cc4)cc(c23)C1=O | 620 nM | 410 nM | 410 nM | 1320 nM | 620 nM |  |  |  |  |  |  |  |  |
| CN(C)CCCN1C(=O)c2cccc3c2c(cc2nnn(CCN(C)C)c23)C1=O | 370 nM | 3280 nM | 780 nM | 640 nM | 390 nM |  |  |  |  |  |  |  |  |
| CN(C)CCCN1C(=O)c2cccc3c2c(cc2nnn(C)c23)C1=O | 1140 nM | 3210 nM | 970 nM | 2000 nM | 1350 nM |  |  |  |  |  |  |  |  |
| CCCCn1nnc2cc3c4c(cccc4c21)C(=O)N(CCCN(C)C)C3=O | 6320 nM | 15500 nM | 5770 nM | 8930 nM | 6340 nM |  |  |  |  |  |  |  |  |
| CN(C)CCN1C(=O)c2cccc3c2c(cc2nnn(C)c23)C1=O | 450 nM | 1580 nM | 680 nM | 1170 nM | 650 nM | 26.25% | 1770 nM | 990 nM | Toxic |  |  |  |  |
| CN(C)CCN1C(=O)c2cccc3cc(N)cc(c23)C1=O [AMONAFIDE] | 2800 nM | 8050 nM | 1410 nM | 8830 nM | 4550 nM |  |  |  |  |  |  |  |  |
| Cn1nnc2cc3c4c(cccc4c21)C(=O)N(CC[N+](C)(C)[O-])C3=O | > 10000 nM | > 10000 nM | > 10000 nM | > 10000 nM | > 10000 nM |  | 142000 nM | 108000 nM |  | 62.74% | Dose-dependent effect | 46.18% | 4.83% |
| CN(C)CCN1C(=O)c2cccc3c2c(cc2nnn(CCN(C)C)c23)C1=O | 130 nM | 730 nM | 170 nM | 350 nM | 190 nM |  |  |  |  |  |  |  |  |

From ChEMBL document CHEMBL1926543, “Unprecedented synthesis, in vitro and in vivo anti-cancer evaluation of novel triazolonaphthalimide derivatives” (Eur J Med Chem, 2012)
